In ChEMBL document CHEMBL1121556, “Structure-activity relationships in a series of newly synthesized 1-amino-substituted ellipticine derivatives” (J Med Chem, 1980):
Starred links: 1 amine or outer side, 2 acyl side, 3 side chain; linkers in the order of their positions; H or OH if unused. Positions of bridges follow the written chain, without caps; N, C: chain ends. Non-standard residues stand in square brackets, D forms with d. Residues, ends and D or L forms follow the SMILES beside them. Chains are numbered I, II in the order given. Actinocin(1to9) = Cc1c2oc3c(C)ccc(C(=O)[*:2])c3nc-2c(C(=O)[*:1])c(N)c1=O; NMeV = CN[C@H](C(=O)O)C(C)C; Sar = CNCC(=O)O

Columns and labels:
Mus musculus [1] = experiment: In vivo evaluation of antitumor activity on L1210 leukemia cells at the dose 5 mg/kg administered intraperitoneally 1 day after 10 e5 L1210 leukemia cells and Mean survival time; settings: route intraperitoneal
Nucleic Acid [2] = experiment: (§1) Apparent association constant towards DNA at concentration of 10e-7/M; format: nucleic-acid assay; settings: Bos taurus
Method in brief: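 Apparent association constant from absorption changes of 6 × 10^-7 M calf thymus DNA (as mononucleotide concentration) in 50 mM Tris-HCl, pH 7.4, 0.1 M NaCl.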

[3] = system: Friend leukemia cells (Mus musculus); experiment: In vitro concentration required for growth inhibition of murine Friend leukemia cell; settings: read-out: ID50 (the source's name)
Mus musculus [4] = experiment: In Vivo antitumor activity on grafted tumor friend cells at the dose 5 mg/kg and decrease in intravenous 10 e 6 cells and median survival time was determined; format: functional
Method in brief: (§2)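 Friend tumor cells, 10^6, injected iv into syngeneic mice. Mice randomized in groups of 16. Drug dissolved in acidified saline (equimolar acetic acid) and given as a single iv dose 3 days after inoculation. Median survival time recorded. %ILS = (treated median survival − control median survival)/control median survival × 100.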

Mus musculus [5] = experiment: In Vivo evaluation for the antitumor activity on grafted tumor friend cells at the dose 20 mg/kg and Increase in the life span was determined; format: functional
Method in brief: as §2

Mus musculus [6] = experiment: In vivo acute toxicity (lethal dose) against mice by intraperitoneal administration; format: organism-based; settings: ip
Method in brief: (§3)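 Mice (ICFW, C3H or B6D2 F1; 6-8 weeks; 22-24 g) in five groups of six. Drug dissolved in acidified saline (equimolar acetic acid) and given as a single ip or iv dose of 2, 5, 10, 25 or 50 mg/kg. Mortality observed over 30 days to set the lethal dose (LD100) and the highest nonlethal dose (LD0).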

Nucleic Acid [7] = experiment: B app constant towards DNA; format: nucleic-acid assay; settings: Bos taurus
Method in brief: (§4)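 Association constants for DNA binding were derived from absorption changes of calf thymus DNA at 6 × 10^-7 M, expressed as mononucleotide concentration. The buffer was 50 mM Tris-HCl, pH 7.4, with 0.1 M NaCl.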

Mus musculus [8] = experiment: In vivo acute toxicity (nonlethal dose) against mice by intravenous administration; format: organism-based
Method in brief: as §3

Mus musculus [9] = experiment: In vivo acute toxicity (nonlethal dose) against mice by intraperitoneal administration; format: organism-based; settings: ip
Method in brief: as §3

Mus musculus [10] = experiment: In vivo acute toxicity (lethal dose) against mice by intravenous administration; format: organism-based
Method in brief: as §3

Mus musculus [11] = experiment: In vivo antitumor activity on L1210 leukemia cells at the dose 15 mg/kg administered intraperitoneally 1 day after 10 e5 L1210 leukemia cells and range of deaths; format: functional; settings: route intraperitoneal
Mus musculus [12] = experiment: In vivo evaluation of antitumor activity on L1210 leukemia cells at the dose 15 mg/kg administered intraperitoneally 1 day after 10 e5 L1210 leukemia cells and increase in life span;(P<0.001); format: functional; settings: L1210, ip, 24 h, route intraperitoneal
Mus musculus [13] = experiment: In vivo evaluation of antitumor activity on L1210 leukemia cells at the dose 10 mg/kg administered intraperitoneally 1 day after 10 e5 L1210 leukemia cells and increase in life span; format: functional; settings: L1210, ip, 24 h, route intraperitoneal
Mus musculus [14] = experiment: In vivo antitumor activity on L1210 leukemia cells at the dose 10 mg/kg administered intraperitoneally 1 day after 10 e5 L1210 leukemia cells and range of deaths; format: functional; settings: route intraperitoneal
Mus musculus [15] = experiment: In vivo evaluation of antitumor activity on L1210 leukemia cells at the dose 10 mg/kg administered intraperitoneally 1 day after 10 e5 L1210 leukemia cells and Mean survival time; format: functional; settings: route intraperitoneal
Nucleic Acid [16] = experiment: Apparent association constant towards DNA at concentration of […].; format: nucleic-acid assay; settings: Bos taurus
Method in brief: as §4

Mus musculus [17] = experiment: In vivo evaluation of antitumor activity on L1210 leukemia cells at the dose 15 mg/kg administered intraperitoneally 1 day after 10 e5 L1210 leukemia cells and increase in life span; format: functional; settings: L1210, ip, 24 h, route intraperitoneal
Mus musculus [18] = experiment: In vivo evaluation of antitumor activity on L1210 leukemia cells at the dose 15 mg/kg administered intraperitoneally 1 day after 10 e5 L1210 leukemia cells and Mean survival time; format: functional; settings: route intraperitoneal
Nucleic Acid [19] = experiment: Apparent association constant towards DNA at concentration of 10 E-7/M; format: nucleic-acid assay; settings: Bos taurus
Method in brief: as §4

Mus musculus [20] = experiment: In vivo antitumor activity on L1210 leukemia cells at the dose 15 mg/kg administered intraperitoneally estimated as range of deaths; format: functional; settings: route intraperitoneal
Nucleic Acid [21] = experiment: as §1; format: nucleic-acid assay; settings: Bos taurus; remark: listed apart in the source
Method in brief: as §4

Mus musculus [22] = experiment: In Vivo antitumor activity on grafted tumor friend cells at the dose 20 mg/kg and decrease in intravenous 10 e 6 cells and median survival time; format: functional
Method in brief: as §2

Mus musculus [23] = experiment: In vivo evaluation for the antitumor activity on L1210 leukemia cells at the dose 15 mg/kg administered intraperitoneally estimated as increase in life span; format: functional; settings: L1210, ip, route intraperitoneal
Mus musculus [24] = experiment: In vivo evaluation for the antitumor activity on L1210 leukemia cells at the dose 15 mg/kg administered intraperitoneally estimated as Mean survival time; format: functional; settings: route intraperitoneal
Mus musculus [25] = experiment: In vivo evaluation for the antitumor activity on L1210 leukemia cells at the dose 2.5 mg/kg administered intraperitoneally 1 day after 10 e5 L1210 leukemia cells and increase in life span; format: functional; settings: L1210, ip, 24 h, route intraperitoneal
Mus musculus [26] = experiment: In Vivo antitumor activity on grafted tumor friend cells at the dose 2.5 mg/kg and decrease in intravenous 10 e 6 cells and median survival time; format: functional
Method in brief: as §2

Mus musculus [27] = experiment: In vivo antitumor activity on L1210 leukemia cells at the dose 2.5 mg/kg administered intraperitoneally 1 day after 10 e5 L1210 leukemia cells and range of deaths; format: functional; settings: route intraperitoneal
Mus musculus [28] = experiment: In Vivo evaluation for the antitumor activity on grafted tumor friend cells at the dose 2.5 mg/kg and Increase in the life span; format: functional
Method in brief: as §2

Mus musculus [29] = experiment: In vivo evaluation for the antitumor activity on L1210 leukemia cells at the dose 2.5 mg/kg administered intraperitoneally 1 day after 10 e5 L1210 leukemia cells and Mean survival time; format: functional; settings: route intraperitoneal

Compound | IC50 [3] [nM] | LD100 (Mus musculus [6]) [mg/kg] | Bapp (Nucleic Acid [7]) | LD0 (Mus musculus [8]) [mg/kg] | LD0 (Mus musculus [9]) [mg/kg] | LD100 (Mus musculus [10]) [mg/kg] | further results
CCN(CC)CCCNc1nccc2c(C)c3[nH]c4ccc(O)cc4c3cc12 | 20 | 15 | 0.11 | 5 | 5 | 15 | MST (Mus musculus [1]): 16 days; K app (Nucleic Acid [2]): 3.7e+07 M⁻¹; MST (Mus musculus [4]): 11 days; ILS at 20 mg/kg (Mus musculus [5]): 29.4%; Range of deaths (Mus musculus [11]): 18 days; ILS at 15 mg/kg (Mus musculus [12]): 49.5%
COc1ccc2[nH]c3c(C)c4ccnc(NCCCN)c4c(C)c3c2c1 | 100 | 20 |  |  | 10 |  | ILS at 10 mg/kg (Mus musculus [13]): 14%; Range of deaths (Mus musculus [14]): 14 days; MST (Mus musculus [15]): 12.2 days
COc1ccc2[nH]c3c(C)c4ccnc(NCCCN5CCN(CCCN)CC5)c4cc3c2c1 | 200 | 50 |  | < 1 | 25 | 2.5 | 
Cc1c2oc3c(C)ccc(C(=O)N[C@@H]4C(=O)N[C@H](C(C)C)C(=O)N5CCC[C@H]5C(=O)N(C)CC(=O)N(C)[C@@H](C(C)C)C(=O)O[C@@H]4C)c3nc-2c(C(=O)N[C@@H]2C(=O)N[C@H](C(C)C)C(=O)N3CCC[C@H]3C(=O)N(C)CC(=O)N(C)[C@@H](C(C)C)C(=O)O[C@@H]2C)c(N)c1=O [DACTINOMYCIN] (I: T[dV]P[Sar][NMeV] / II: T[dV]P[Sar][NMeV]; ester I:1-I:C, II:1-II:C; linker I:N-II:N via Actinocin(1to9)) | 1 |  |  |  |  |  | 
CCN(CC)CCCNc1nccc2c(C)c3[nH]c4ccc(OCc5ccccc5)cc4c3c(C)c12 | 1000 |  |  |  |  |  | 
COc1ccc2[nH]c3c(C)c4ccnc(NCCCN(C)C)c4cc3c2c1 | 1000 |  | 0.09 |  |  |  | K app (Nucleic Acid [16]): 3.15e+07 M⁻¹
COc1ccc2[nH]c3c(C)c4ccnc(NCCCN(C)C)c4c(C)c3c2c1 | 300 | 30 |  |  | 15 |  | ILS at 15 mg/kg (Mus musculus [17]): 33.3%; MST (Mus musculus [18]): 15.3 days; Range of deaths (Mus musculus [11]): 18 days
CCN(CCCN)CCCNc1nccc2c(C)c3[nH]c4ccc(OC)cc4c3cc12 | 200 | 15 |  |  | 5 |  | 
CCN(CC)CCCNc1nccc2c(C)c3[nH]c4ccc(OCc5ccccc5)cc4c3cc12 | 2000 |  |  |  |  |  | 
COc1ccc2[nH]c3c(C)c4ccnc(Nc5ccc(NS(C)(=O)=O)cc5)c4cc3c2c1 | 2000 |  |  |  |  |  | 
COc1ccc2[nH]c3c(C)c4ccnc(NCCCN)c4cc3c2c1 | 200 |  | 0.07 |  |  |  | K app (Nucleic Acid [19]): 3.05e+07 M⁻¹
CCN(CC)CCCNc1nccc2c(C)c3[nH]c4ccc(OC)cc4c3c(C)c12 [RETELLIPTINE] | 300 | 60 | 0.16 | 20 | 15 | 60 | Range of deaths (Mus musculus [20]): 35 days; ILS at 20 mg/kg (Mus musculus [5]): 24.7%; K app (Nucleic Acid [21]): 3.15e+07 M⁻¹; MST (Mus musculus [22]): 10.6 days; ILS at 15 mg/kg (Mus musculus [23]): 134%; MST (Mus musculus [24]): 25 days
CCN(CC)CCCNc1nccc2c(C)c3[nH]c4ccc(O)cc4c3c(C)c12 | 30 | 7 | 0.16 | 2 | 2.5 | 7 | ILS at 2.5 mg/kg (Mus musculus [25]): 57.1%; MST (Mus musculus [26]): 11.4 days; Range of deaths (Mus musculus [27]): 19 days; ILS at 2.5 mg/kg (Mus musculus [28]): 34.1%; K app (Nucleic Acid [21]): 2e+07 M⁻¹; MST (Mus musculus [29]): 16.4 days
